According to ChEMBL document CHEMBL4689842, “EUbOPEN Chemogenomics Library wave 1” (2021):
Several values for one entry are separate records, joined by “and”; a condition that tells them apart may be missing. Equal values may be shown once.

Test system: Fibroblast
Test: Multiplex assay against human fibroblast
Assay type: toxicity, cell-based
Conditions: 10 µM, compound concentration 10 uM
Outline: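 Compound was added to live cells that had been stained at seeding with Hoechst33342, BioTracker Green Microtubule Cytoskeleton Dye, MitoTracker Red and Annexin V Alexa Fluor 680, and imaging followed on a CQ1 microscope at 37°C and 5% CO2. CellPathfinder machine-learning gating divided cells into Hoechst high-intensity objects or normal cells, normal cells into healthy, pyknosed or fragmented nuclei, and pyknosed cells into mitotic or apoptotic. Tubulin, mitochondrial-mass and membrane-permeability phenotypes are per cents of healthy-nucleus cells.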

With `COc1ccc(Oc2cc(NCCC(F)(F)F)c3ncc(-c4ccc(C(=O)NC5CC5)c(C)c4)n3n2)c(F)c1F` [BAY-1217389] the “Population Apoptotic (%)” value (12 h, replicate 1) was 63% and 54%, the “Population Fragmented Nuclei (%)” value (12 h, replicate 1) was 28% and 27% and the “Population Healthy Nuclei (%)” value (12 h, replicate 1) was 48% and 59%. The “Population Hoechst High Intensity Objects (%)” value (12 h, replicate 1) was 18% and 14%, the “Population Membrane Permeable-Phenotype (%)” value (12 h, replicate 1) was 18% and 15% and the “Population Mitotic Cells (%)” value (12 h, replicate 1) was 36% and 45%. For the same molecule, the “Population Normal (%)” value (12 h, replicate 1) was 81% and 85%, the “Population Pyknosed Nuclei (%)” value (12 h, replicate 1) was 23% and 12% and the “Population Tubulin-Different-Phenotype (%)” value (12 h, replicate 1) was 45% and 31%. For the same molecule, the “Total Cell Count” value (12 h, replicate 1) was 203 and 339, the “Population Apoptotic (%)” value (12 h, replicate 2) was 65% and 22% and the “Population Fragmented Nuclei (%)” value (12 h, replicate 2) was 35% and 55%. For the same molecule, the “Population Healthy Nuclei (%)” value (12 h, replicate 2) was 33% and 28%, the “Population Hoechst High Intensity Objects (%)” value (12 h, replicate 2) was 23% and 34% and the “Population Membrane Permeable-Phenotype (%)” value (12 h, replicate 2) was 20%. For the same molecule, the “Population Mitochondria Different-Phenotype (%)” value (12 h, replicate 2) was 34% and 18%, the “Population Mitotic Cells (%)” value (12 h, replicate 2) was 35% and 77% and the “Population Normal (%)” value (12 h, replicate 2) was 76% and 65%. The “Population Pyknosed Nuclei (%)” value (12 h, replicate 2) was 30% and 16%, the “Population Tubulin-Different-Phenotype (%)” value (12 h, replicate 2) was 38% and 50% and the “Total Cell Count” value (12 h, replicate 2) was 170 and 86. The “Population Apoptotic (%)” value (24 h, replicate 1) was 77% and 48%, the “Population Fragmented Nuclei (%)” value (24 h, replicate 1) was 30% and 23% and the “Population Healthy Nuclei (%)” value (24 h, replicate 1) was 41% and 63%. For the same molecule, the “Population Hoechst High Intensity Objects (%)” value (24 h, replicate 1) was 15% and 13%, the “Population Membrane Permeable-Phenotype (%)” value (24 h, replicate 1) was 12% and 8% and the “Population Mitotic Cells (%)” value (24 h, replicate 1) was 22% and 51%. For the same molecule, the “Population Normal (%)” value (24 h, replicate 1) was 84% and 86%, the “Population Pyknosed Nuclei (%)” value (24 h, replicate 1) was 27% and 13% and the “Population Tubulin-Different-Phenotype (%)” value (24 h, replicate 1) was 59% and 27%. For the same molecule, the “Total Cell Count” value (24 h, replicate 1) was 211 and 319, the “Population Fragmented Nuclei (%)” value (24 h, replicate 2) was 54% and 47% and the “Population Healthy Nuclei (%)” value (24 h, replicate 2) was 20% and 36%. For the same molecule, the “Population Hoechst High Intensity Objects (%)” value (24 h, replicate 2) was 19% and 30%, the “Population Membrane Permeable-Phenotype (%)” value (24 h, replicate 2) was 18% and 19% and the “Population Mitochondria Different-Phenotype (%)” value (24 h, replicate 2) was 18% and 23%. For the same molecule, the “Population Mitotic Cells (%)” value (24 h, replicate 2) was 32% and 88%, the “Population Normal (%)” value (24 h, replicate 2) was 80% and 69% and the “Population Pyknosed Nuclei (%)” value (24 h, replicate 2) was 24% and 15%. The “Population Tubulin-Different-Phenotype (%)” value (24 h, replicate 2) was 29% and 52%.
